Source: ChEMBL document CHEMBL1141116, “Synthesis and structure-activity relationship of the first nonpeptidergic inverse agonists for the human cytomegalovirus encoded chemokine receptor US28” (J Med Chem, 2005)

Tests used:
[1] = biological target: T1, G-protein coupled receptor homolog US28 (Human cytomegalovirus (strain AD169) (HHV-5) (Human herpesvirus 5), UniProt P69332); assay: Inhibitory concentration against chemokine receptor US28 expressed in COS-7 cells using [125I]-CCL5; assay type: cell-based, Human betaherpesvirus 5
T1 sequence (P69332 whole entry): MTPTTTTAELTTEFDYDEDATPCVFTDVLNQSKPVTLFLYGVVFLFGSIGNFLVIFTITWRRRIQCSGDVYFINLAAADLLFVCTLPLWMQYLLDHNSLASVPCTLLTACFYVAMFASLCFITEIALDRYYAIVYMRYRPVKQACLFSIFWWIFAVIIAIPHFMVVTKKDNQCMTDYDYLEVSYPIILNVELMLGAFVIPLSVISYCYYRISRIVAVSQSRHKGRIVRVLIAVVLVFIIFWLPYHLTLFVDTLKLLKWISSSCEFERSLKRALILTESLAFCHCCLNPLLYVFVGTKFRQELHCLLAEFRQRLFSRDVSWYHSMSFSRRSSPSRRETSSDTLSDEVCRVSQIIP
Method in brief: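 Whole US28-transfected COS-7 cells, 48 h post-transfection, incubated 3 h at 4 °C with 0.3 nM [125I]CCL5 in 50 mM Hepes pH 7.4, 1 mM CaCl2, 5 mM MgCl2, 0.5% BSA ± varying compound concentrations. Four washes at 4 °C with buffer plus 0.5 M NaCl; nonspecific binding with 0.1 μM unlabeled CCL5. IC50 as mean, interval from ≥3 experiments unless noted.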

[2] = biological target: T1, G-protein coupled receptor homolog US28; assay: Effective concentration against US28-mediated inositol phosphate production in COS-7 cells; assay type: functional, cell-based
Method in brief: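 COS-7 cells transiently transfected (DEAE-dextran, 2 μg DNA per million cells, pcDEF3-US28); 24 h post-transfection labeled overnight with 2 μCi/ml myo-[2-3H]inositol in inositol-free medium. After 10 min wash, 2 h incubation in DMEM with 25 mM HEPES pH 7.4 and 20 mM LiCl ± varying compound concentrations; stopped with cold 10 mM formic acid, [3H]inositol phosphates isolated by anion exchange, scintillation counted. EC50 as mean, interval from ≥3 experiments.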

SMILES: N#CC1(c2ccccc2)CCN(CCCC(C#N)(c2ccccc2)c2ccccc2)CC1
- IC50 [1]: > 100 µM
- EC50 [2]: > 100 µM

SMILES: N#CC(CCCN1CCC(O)CC1)(c1ccccc1)c1ccccc1
- IC50 [1]: > 100 µM
- EC50 [2]: > 100 µM

SMILES: CCOC(=O)C1CCN(CCCC(C#N)(c2ccccc2)c2ccccc2)CC1
- IC50 [1]: 34.7 µM
- EC50 [2]: > 100 µM

SMILES: COc1ccc(C(CCCN2CCC(O)(c3ccc(Cl)cc3)CC2)c2ccccc2)cc1 (configuration not stated)
- IC50 [1]: 15.5 µM

SMILES: CC1(O)CCN(CCCC(C#N)(c2ccccc2)c2ccccc2)CC1
- IC50 [1]: > 100 µM
- EC50 [2]: > 100 µM

SMILES: O=C(CCCN1CCC(O)(c2ccc(Cl)cc2)CC1)c1ccccc1
- IC50 [1]: > 100 µM

SMILES: N#CC(CCCN1CCN(c2ccc(Cl)cc2)CC1)(c1ccccc1)c1ccccc1
- IC50 [1]: > 100 µM
- EC50 [2]: > 100 µM

SMILES: Cc1ccc(C2(O)CCN(CCCC(C#N)(c3ccccc3)c3ccccc3)CC2)cc1
- IC50 [1]: 60.3 µM

SMILES: Cc1ccc(C(CCCN2CCC(O)(c3ccc(Cl)cc3)CC2)c2ccccc2)cc1 (configuration not stated)
- IC50 [1]: 30.9 µM
- EC50 [2]: 11.5 µM

SMILES: N#CC(CCCN1CCC(c2ccc(Cl)cc2)CC1)(c1ccccc1)c1ccccc1
- EC50 [2]: 13.8 µM

SMILES: OC1(c2ccc(Cl)cc2)CCN(CCCC(c2ccccc2)c2ccccc2)CC1
- IC50 [1]: 6.5 µM
- EC50 [2]: 4.2 µM

SMILES: OC1(c2ccc(Cl)cc2)CCN(CCCC(c2ccccc2)c2ccc(Cl)c(Cl)c2)CC1 (configuration not stated)
- IC50 [1]: 15.8 µM

SMILES: CCCCC1(O)CCN(CCCC(C#N)(c2ccccc2)c2ccccc2)CC1
- IC50 [1]: > 100 µM
- EC50 [2]: > 100 µM

SMILES: N#CC(CCCN1CC=C(c2ccc(Cl)cc2)CC1)(c1ccccc1)c1ccccc1
- IC50 [1]: > 100 µM
- EC50 [2]: > 100 µM

SMILES: Cc1ccccc1C(CCCN1CCC(O)(c2ccc(Cl)cc2)CC1)c1ccccc1 (configuration not stated)
- IC50 [1]: 5.5 µM
- EC50 [2]: 9.8 µM

SMILES: N#CC(CCCN1CCC(C(=O)O)CC1)(c1ccccc1)c1ccccc1
- IC50 [1]: > 100 µM
- EC50 [2]: > 100 µM

SMILES: N#CC(CCCN1CCC(O)(Cc2ccccc2)CC1)(c1ccccc1)c1ccccc1
- IC50 [1]: 63.1 µM

SMILES: OC1(c2ccc(Cl)cc2)CCN(CCCC(c2ccccc2)c2ccc(Cl)cc2)CC1 (configuration not stated)
- IC50 [1]: 17 µM

SMILES: N#CC(CCCN1CCC(=C(c2ccccc2)c2ccccc2)CC1)(c1ccccc1)c1ccccc1
- IC50 [1]: > 100 µM
- EC50 [2]: > 100 µM

SMILES: Cc1cccc(C(CCCN2CCC(O)(c3ccc(Cl)cc3)CC2)c2ccccc2)c1 (configuration not stated)
- IC50 [1]: 11.5 µM

SMILES: OC(CCCN1CCC(O)(c2ccc(Cl)cc2)CC1)c1ccccc1 (configuration not stated)
- IC50 [1]: > 100 µM
- EC50 [2]: > 100 µM

SMILES: N#CC(CCCN1CCC(O)(c2ccc(Cl)c(Cl)c2)CC1)(c1ccccc1)c1ccccc1
- IC50 [1]: 38 µM

SMILES: N#CC(CCCN1CCC(C(N)=O)CC1)(c1ccccc1)c1ccccc1
- IC50 [1]: > 100 µM
- EC50 [2]: > 100 µM

SMILES: OC1(c2ccc(Cl)cc2)CCN(CCCC(c2ccc(Cl)cc2)c2ccc(-c3ccccc3)cc2)CC1 (configuration not stated)
- IC50 [1]: > 100 µM
- EC50 [2]: > 100 µM

SMILES: N#CC(CCCN1CCC(O)(c2ccccc2)CC1)(c1ccccc1)c1ccccc1
- IC50 [1]: 35.5 µM
- EC50 [2]: 28.2 µM

SMILES: N#CC(CCCN1CCC(O)(c2ccc(Cl)c(C(F)(F)F)c2)CC1)(c1ccccc1)c1ccccc1
- IC50 [1]: 45.7 µM

SMILES: OC1(c2ccc(Cl)cc2)CCN(CCCCc2ccccc2)CC1
- IC50 [1]: 14.8 µM

SMILES: N#CC(CCCN1CCC(O)(c2ccc(Br)cc2)CC1)(c1ccccc1)c1ccccc1
- IC50 [1]: 19.5 µM

SMILES: OC1(c2ccc(Cl)cc2)CCN(CCCC(c2ccc(Cl)cc2)c2ccc(Cl)cc2)CC1
- IC50 [1]: 17.4 µM

SMILES: OC1(c2ccc(Cl)cc2)CCN(CCCOc2ccccc2)CC1
- IC50 [1]: 61.7 µM

SMILES: C[N+]1(CCCC(C#N)(c2ccccc2)c2ccccc2)CCC(O)(c2ccc(Cl)cc2)CC1 (configuration not stated)
- IC50 [1]: > 100 µM
- EC50 [2]: > 100 µM

SMILES: COc1ccc(C2(O)CCN(CCCC(C#N)(c3ccccc3)c3ccccc3)CC2)cc1
- IC50 [1]: 72.4 µM
- EC50 [2]: 28.8 µM

SMILES: N#CC(CCCN1CCC(O)(c2ccc(Cl)cc2)CC1)(c1ccccc1)c1ccccc1 [BERLEX COMPOUND]
- IC50 [1]: 9.3 µM
- EC50 [2]: 3.2 µM
